In the library only some 3% were active in any assay of this set; here they are far more common.
CHRM4 agonist = human M4 muscarinic receptor agonists, primary screen, CHO-K1 cells, Fluo-8 calcium fluorescence. Muscarinic acetylcholine receptor M4 (Homo sapiens), P08173. 360,000 tested, 0.14% active. activation, % at 3 µM. CHO-K1 hM4/Gqi5; vehicle 0%, full acetylcholine response 100%;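 active = activation above the run mean over all test wells plus 3 SD, cut at about 32% in these data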;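 note: peak over basal fluorescence ratio per well then scaled between controls; 0% = DMSO wells and 100% = acetylcholine at EC100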
Target sequence (P08173 whole entry, looked up): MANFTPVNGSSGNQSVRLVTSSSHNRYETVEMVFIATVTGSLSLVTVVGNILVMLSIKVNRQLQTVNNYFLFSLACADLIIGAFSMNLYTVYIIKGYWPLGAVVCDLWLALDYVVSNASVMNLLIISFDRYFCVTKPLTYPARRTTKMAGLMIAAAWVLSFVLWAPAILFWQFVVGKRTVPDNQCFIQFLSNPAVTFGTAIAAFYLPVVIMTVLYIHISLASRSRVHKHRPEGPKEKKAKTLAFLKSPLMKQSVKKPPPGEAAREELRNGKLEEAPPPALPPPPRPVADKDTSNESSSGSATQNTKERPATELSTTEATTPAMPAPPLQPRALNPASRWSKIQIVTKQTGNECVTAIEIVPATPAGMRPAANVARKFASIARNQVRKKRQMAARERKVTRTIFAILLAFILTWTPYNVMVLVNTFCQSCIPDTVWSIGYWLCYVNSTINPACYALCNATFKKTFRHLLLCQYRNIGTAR
TAAR1 agonist = human TAAR1 agonists, primary screen, Fluo-8 calcium fluorescence, CHO RD-HGA16 cells; Trace amine-associated receptor 1 (Homo sapiens), Q96RJ0; vehicle wells 0%, saturating PEA agonist 100%; activation, % at 3 µM; 360,000 tested, 0.99% active; AID 624467, 2012;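 active = activation above the mean activation of all test compounds in the run plus 3 SD, cut at about 38% in these data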
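Test system: RD-HGA16 (CHO) cells co-expressing Gα16 and hTAAR1 | Doses: Single dose, 3 µM | Schedule: 17-24 h seeding, 75 min 37 °C dye, 30 min RT | Evaluation: % activation from peak over basal fluorescence ratio, DMSO-to-PEA scaled | Technique: Kinetic Fluo-8 calcium fluorescence | Benchmarks: Low control DMSO, high control PEA (EC100)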
CHRM4 PAM = human M4 muscarinic receptor positive allosteric modulators, primary screen, CHO-K1 cells, Fluo-8 calcium fluorescence; CHO-K1 hM4/Gqi5, ACh EC20; 0% = ACh EC20, 100% = maximal ACh; activation, % at 3 µM; 360,000 tested, 0.4% active; AID 624126, 2012;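 active = activation above its plate's cutoff, the mean activation of sample wells plus 3 SD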
CHRM4 antagonist = human M4 muscarinic receptor antagonists, primary screen, CHO cells, Fluo-8 calcium fluorescence | CHO-hM4 cells, ACh EC80 | Muscarinic acetylcholine receptor M4 (Homo sapiens), P08173 | inhibition, % at 3 µM | AID 624125, 2012 | 360,000 tested, 0.73% active;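 active = inhibition above its plate's cutoff, the mean inhibition of sample wells plus 3 SD, cut at about 27% in these data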;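 note: 0% = acetylcholine EC80 with DMSO and 100% = DMSO without agonist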
TAAR1 antag = human TAAR1 antagonists, primary screen, Fluo-8 calcium fluorescence, CHO RD-HGA16 cells; Trace amine-associated receptor 1 (Homo sapiens), Q96RJ0; antagonist; inhibition, % at 3 µM; 360,000 tested, 1.5% active; AID 624466, 2012;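 active = inhibition above a per-plate cutoff, the mean inhibition of test compounds on that plate plus 3 SD, cut at about 49% in these data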;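 note: 0% = DMSO plus EC80 beta-PEA response and 100% = DMSO alone without agonist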
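System: RD-HGA16 CHO cells with stable hTAAR1 and Gα16 | Probe or stimulus: EC80 β-phenethylamine stimulus | Dosing: 3 µM, single point | Times: Dye loading 75 min at 37 °C, then 30 min room temperature | Measured by: Fluo-8 calcium-sensitive fluorescence | Read-out basis: % inhibition of agonist calcium response | Replicates: n of 1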
TAAR1 nonsel count = nonselective antagonists in TAAR1 counter-screen cells, counter-screen for hTAAR1 antagonist project, cell-based, fluorescence, calcium; inhibition, % at 3 µM; AID 651780, 2012; counterscreen cell line, antagonist mode; 2,400 tested, 77% active; shares compounds with TAAR1 antag; in the data active = inhibition above about 22%;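 note: CHO-Ga16 host cells stimulated with ATP at an EC80 level; 0% = agonist EC80 plus vehicle and 100% = vehicle without agonist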
TAAR1 ant conf = human TAAR1 antagonists, retest of hits, confirmation, cell-based, fluorescence; TAAR1-expressing cells, fluorescence antagonist read-out; AID 651785, 2012; shares compounds with TAAR1 antag; 2,400 tested, 40% active; inhibition, % at 3 µM; in the data active = inhibition above about 49%;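 note: CHO-Ga16 host cells challenged with agonist PEA near its EC80; 0% = agonist at EC80 plus vehicle and 100% = vehicle with no agonist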
Ga16 ag counter = calcium activation in Ga16-expressing cells, counter-screen for TAAR1 antagonist project, cell-based, fluorescence. shares compounds with TAAR1 antag. agonist counterscreen. activation, % at 3 µM. 2,400 tested, 18% active. AID 651953, 2012; in the data active = activation above about 12%;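 note: 0% = vehicle wells and 100% = saturating stimulus response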
TAAR1 ag count = TAAR1 activation by candidate antagonists – cell-based, fluorescence, counter-screen for TAAR1 antagonist project | shares compounds with TAAR1 antag | hTAAR1 cell line, agonist mode | activation, % at 3 µM | 2,400 tested, 2% active | AID 651955, 2012; in the data active = activation above about 37%;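 note: CHO cells stably expressing TAAR1 with calcium dye readout; 0% = DMSO vehicle and 100% = full agonist response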
The depositor's hits bear a star; . = no result given.

SMILES	CHRM4 agonist	TAAR1 agonist	CHRM4 PAM	CHRM4 antagonist	TAAR1 antag	TAAR1 nonsel count	TAAR1 ant conf	Ga16 ag counter	TAAR1 ag count
O=C(NCCCCc1ccccc1)c1cccc(NC(=O)C2CCCC2)c1	17	9	-5	-3	64*	25*	42	10	12
Cc1cc(C)c2c(N)c(C(=O)c3cccc(Cl)c3)sc2n1	20	17	-10	0	63*	23*	40	6	3
C=CCO[C@H]1CN(C(=O)OC)[C@@H](c2ccccc2Br)C[C@H]1OCC=C	.	0	.	.	-7	.	.	.	.
Cc1ccc(NC(=O)c2ccc(N3CCOCC3)c([N+](=O)[O-])c2)cc1S(=O)(=O)N1CCOCC1	17	32	-10	-3	68*	42*	60*	16*	13
CC(C)(C)OC(=O)NCCCC[C@H](NC(=O)c1nc[nH]c1C(=O)N1CCN(C(=O)OC(C)(C)C)CC1)C(=O)OC(C)(C)C	11	14	-11	4	50*	17	39	6	8
CCOC(=O)Nc1ccc2c(c1)N(C(=O)CN1CCN(C)CC1)c1ccccc1S2	3	16	-27	24	4	.	.	.	.
Cc1c(C(=O)NCc2ccc3c(c2)cc(C)n3C)cccc1[N+](=O)[O-]	8	10	-9	-7	67*	30*	51*	7	8
CCOc1ccccc1NC(=O)c1cc(-c2ccncc2)nc2c(Cl)cccc12	3	3	-2	4	71*	11	47	6	12
CN(C(=O)COC(=O)c1c2c(nc3ccccc13)/C(=C/c1cccc([N+](=O)[O-])c1)CCC2)C1CCS(=O)(=O)C1 (stereo unspecified)	11	3	-5	7	13	.	.	.	.
OC1(CC#CCN2CCCCC2)c2ccccc2-c2ccccc21	0	5	-35	10	-17	.	.	.	.
CC(=O)Nc1cccc(NC(=O)c2cc(-c3cccnc3)nc3ccc(Cl)cc23)c1	23	14	-17	15	86*	31*	55*	10	10
CCOC(=O)C1=C(C)OC(N)=C(C#N)C1c1cccc(C)c1 (stereo unspecified)	1	0	1	0	4	.	.	.	.
COc1ccc(CCNC(=O)C(=O)NCC2CCCN2S(=O)(=O)c2cc(C)ccc2C)cc1 (stereo unspecified)	28	17	-9	15	73*	28*	53*	11	13
O=C([C@H](Cc1ccccc1)NS(=O)(=O)c1ccc(Cl)cc1)N1CC[C@@]2(O)CCCC[C@H]2C1	19	26	-7	18	56*	24*	46	8	9
CC(NS(=O)(=O)c1cccc(Cl)c1)C(=O)Nc1ccc(-c2nc3ccccc3s2)cc1 (stereo unspecified)	5	25	-3	-8	64*	37*	45	12*	24
C=CCN=C1NC(c2cccc(F)c2)C(C(=O)OC)=C(C)N1C (stereo unspecified)	.	0	.	.	1	.	.	.	.
COc1ccc(CCNC(=O)c2ccc(CN3CCC(Cc4ccccc4)CC3)cc2)cc1	4	5	-10	-5	-15	.	.	.	.
CC1(C(=O)NS(=O)(=O)c2cccs2)CCN1C(=O)CC1CC1 (stereo unspecified)	1	2	3	-1	-10	.	.	.	.
COC(=O)c1ccc2[nH]c(C)cc(=O)c2c1	0	1	-18	55*	0	.	.	.	.
COc1cc(-c2nc3ccccn3c2N)ccc1O	1	1	7	-18	3	.	.	.	.
COc1ccc(CCNC2CC(=O)N(CCc3ccccc3)C2=O)cc1OC (stereo unspecified)	4	-1	3	1	8	.	.	.	.
CCS(=O)(=O)c1ccc(-c2csc(-c3ccccc3)n2)c(Cl)c1Cl	0	14	2	-3	68*	24*	24	2	5
CCOC(=O)c1[nH]c(C)c(C(=O)OCC)c1C	1	-2	6	-19	-29	.	.	.	.
Cn1nnnc1SCc1ccc(C(=O)Nc2nccs2)cc1	3	4	-6	-5	19	.	.	.	.
CN(C)CC(=O)N1c2ccccc2CCc2ccc(NC(=O)c3ccc(N)cc3)cc21	1	7	6	-6	-1	.	.	.	.
SMILES	CHRM4 agonist	TAAR1 agonist	CHRM4 PAM	CHRM4 antagonist	TAAR1 antag	TAAR1 nonsel count	TAAR1 ant conf	Ga16 ag counter	TAAR1 ag count
COc1ccc(-c2ccc(C(=O)NCC3CCOCC3)c3occc23)c(C)c1	15	6	-7	-5	59*	32*	58*	9	12
COc1ccc(C#Cc2c(-c3ccccc3OC)oc3ccccc23)cc1	.	6	.	.	-3	.	.	.	.
COc1ccc(N2CCN(C(=O)COC(=O)c3oc4ccc(OC)cc4c3C)CC2)cc1	26	14	-12	4	69*	42*	57*	11	9
Cc1[nH]c2ccccc2c1C(=O)COC(=O)C1CC(=O)N(Cc2ccccc2)C1 (stereo unspecified)	16	26	-10	14	70*	31*	53*	13*	13
CCn1ncc2c(=O)c(C(=O)c3ccccc3)c[nH]c21	.	-1	.	.	9	.	.	.	.
Cc1cc(N2CCC(C)CC2)nc(-c2ccccc2O)n1	-2	-3	-6	-17	-34	.	.	.	.
O=C(c1cc(-c2ccccc2)n[nH]1)N1CCN(S(=O)(=O)c2ccccc2)CC1	7	3	-5	5	5	.	.	.	.
O=C(CN1CCOCC1)Nc1nc2cc([N+](=O)[O-])ccc2s1	4	0	27*	-12	15	.	.	.	.
Cc1ccc(C(=O)NCCOc2cccc3cccnc23)cc1Cl	2	24	1	-8	-23	.	.	.	.
